Measurements gathered from unrelated publications.
RIOK3: Serine/threonine-protein kinase RIO3 (RIOK3, Homo sapiens, UniProt O14730)
MAK: Serine/threonine-protein kinase MAK (MAK, Homo sapiens, UniProt P20794)
ACSL4: Long-chain-fatty-acid--CoA ligase 4 (ACSL4, Homo sapiens, UniProt O60488)

COc1cccc2c(N3CCC(CCP(=O)(O)O)CC3)ncnc12 has a residence time of 9 min (Ectonucleotide pyrophosphatase/phosphodiesterase family member 1 (Enpp1, Mus musculus, UniProt P06802); binding, SPR).
With CN1CCc2c(c3ccccc3n2Cc2ccc(C(=O)NO)cc2)C1 the inhibition was 94.8% (Protein deacetylase HDAC6 (HDAC6, Homo sapiens, UniProt Q9UBN7); enzyme activity, inhibitor, fluorescence; 0.5 µM).
For C[C@]1(O)CCCN(c2nc(Nc3ccc(S(=O)(=O)N[C@H]4CC[C@H](CN5CCN(c6ccc(C7CCC(=O)NC7=O)cc6F)CC5)CC4)cc3F)ncc2C(F)(F)F)C1 (stereo partly shown), the remaining binding was 100% (RIOK3; binding, competition with immobilised ligand; 1 µM).
CCCCC(=O)Nc1ccc(-c2ccc3ncn(CCC)c(=O)c3c2)cn1 has a remaining binding of 71% (MAK; binding, competition with immobilised ligand; 0.5 µM).
C1=C/COCc2cc(ccc2OCCN2CCCC2)Nc2nccc(n2)-c2cccc(c2)COC/1 has a remaining binding of 100% (MAK; binding; 0.1 µM).
The ΔTm of O=C(/C=C/c1ccc(O)c(O)c1)O[C@H](Cc1ccc(O)c(O)c1)C(=O)O is reported as 9.31 °C (Peroxiredoxin-1 (PRDX1, Homo sapiens, UniProt Q06830); thermal stability, DSF; 800 µM).
CNS(=O)(=O)c1ccc(Nc2ncc(C(F)(F)F)c(N3CCC[C@](C)(O)C3)n2)c(C)c1 gave a remaining binding of 99% (RIOK3; binding, competition with immobilised ligand; 1 µM).
With C#Cc1cc(-c2cc(Nc3nc(N[C@@H](C)c4ccc(F)cn4)ncc3Cl)n[nH]2)ccc1C=O the inhibition was 74.8% (Non-receptor tyrosine-protein kinase TNK1 (TNK1, Homo sapiens, UniProt Q13470); enzyme activity, inhibitor; 0.2 µM).
With Cc1cc(S(=O)(=O)N[C@H]2CC[C@H](CN3CCN(c4ccc(C5CCC(=O)NC5=O)cc4F)CC3)CC2)ccc1Nc1ncc(C(F)(F)F)c(N2CCC[C@](C)(O)C2)n1 (stereo partly shown) the remaining binding was 55% (Cyclin-dependent kinase 7 (CDK7, Homo sapiens, UniProt P50613); binding, competition with immobilised ligand; 1 µM).
With COc1ccc(CC2SC(=O)NC2=O)cc1 (stereo not shown) the inhibition was 13% (ACSL4; enzyme activity, inhibitor; 10 µM).
With CCN1/C(=C/C(C)=O)Sc2ccc(F)cc21 the inhibition was 1.73% (5-hydroxytryptamine receptor 1B (HTR1B, Homo sapiens, UniProt P28222); ligand displacement, radioligand; 10 µM).
With CC1(COc2ccc(CC3SC(=O)NC3=O)cc2)CCCCC1 (stereo not shown) the inhibition was 20% (ACSL4; enzyme activity, inhibitor; 10 µM).
With NC/C(=C\F)COc1cccc(Cn2c(=S)[nH]c(=O)c3[nH]cnc32)c1 the inhibition was under 50% (Prostaglandin E2 receptor EP4 subtype (PTGER4, Homo sapiens, UniProt P35408); ligand displacement, radioligand; 10 µM).
